# Measured values as given in publication PMC8914349 (Molecular cancer therapeutics, 2020).
# Read-outs that look alike come from different tables or passages of the source. Marks after values point to notes of the source that are not given here.
# Legend:
# [1] = system: canine MM cells (M1, M5, M2, M3, and Jones); assay: MTS viability assay, 72h, canine MM cell lines; format: cell-based; conditions: canine MM cells in vitro, single agent
# canine MM cell = conditions: cited from earlier work
# [2] = format: in vivo, mice; conditions: for Liver hepatocelluar vacuolation, numbers of animals / Renal tubules scattered isolated necrosis and regeneration, numbers of animals / Renal tubules zonal cortical degeneration/necrosis, numbers of animals / Spleen red and white pulp hypocellularity, numbers of animals / Spleen lymphocytolysis, numbers of animals / Spleen lymphoid and hematopoietic hyperplasia, numbers of animals / Bone marrow hypocellularity, numbers of animals: n = 5
# Method in brief: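 Non-tumor-bearing female nu/nu nude mice (n=5 per group) were dosed by oral gavage in 0.5% HPMC/0.2% Tween for 21 days. […] Bone marrow, kidney, spleen, liver and other organs were fixed for histopathology. Animals per lesion were counted and graded minimal/moderate/severe. Blood was taken into EDTA for complete counts before removal.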
# mTOR = conditions: ATP-competitive mTOR selective inhibitor; ref https://adisinsight.springer.com/drugs/800030541; https://drugs.ncats.io/substance/JGH0DF1U03#activemoieties; cited from earlier work
# [3] = system: human cutaneous melanoma cells (WM3311, WM2032, WM853–2 and WM858); assay: MTS viability assay, 72h, human cutaneous melanoma cell lines; format: cell-based
# [4] = system: M1-derived metastatic subline; assay: Tail vein injection metastasis study; format: in vivo, mice; conditions: trametinib 5.0 mg/Kg daily, sapanisertib 2.0 mg/Kg three times a week, four-week treatment
# [5] = system: M1 or M5 canine MM subcutaneous xenografts; conditions: oral 5.0 mg/Kg trametinib or 2.0 mg/Kg sapanisertib EOD for 3 weeks, single agents
# [6] = system: p-ERK, p-AKT, p-S6 and p-4E-BP1 in M1 or M5 canine MM xenografts; assay: Drug target modulation in vivo in tumor xenografts; parameters: species or system mice; conditions: three consecutive days; for p-ERK level in tumors: sapanisertib 2.0 mg/Kg or trametinib 5.0 mg/Kg oral
# Method in brief: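 Female nu/nu athymic nude mice, 6–8 weeks old, received 1×10⁶ M1 or M5 cells s.c. in the flank and were randomized at 75–150 mm³ (five per group). […] Tumor lysates went to western blot and fixed sections to H&E plus p-ERK/p-S6 IHC.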
# [7] = Preliminary dose range study in mice with canine M1 or M5 MM xenografts; format: in vivo; conditions: daily 3.0 mg/Kg, oral
# [8] = Single administration plasma pharmacokinetics in tumor-bearing mice; format: in vivo; conditions: mouse plasma
# Method in brief: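 Plasma and tumor were taken from two mice per group per timepoint over 2–48 h. Validated LC-MS/MS was used; sapanisertib was read by MRM m/z 310.2→268.1, calibrated 1–1000 ng/mL. Noncompartmental analysis for destructive sampling gave Cmax, T1/2 and AUC to last timepoint, with AUC error by Bailer's method.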
# [9] = system: Ras/MAPK and PI3K/Akt/mTOR signal transduction targets; format: cell-based, canine; conditions: for target inhibition in vitro (western blot): trametinib 10 nM, sapanisertib 40 nM, 4 and 24h, M1, M5 and Jones
# Method in brief: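 Cell lysates were immunoblotted for p-AKT, p-S6 and p-ERK (pathway activation) and for cyclin D1, cyclin B1, Bim, Bcl-xl, Mcl-1 and p-Bad.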
# [10] = patients receiving the clinically approved dose of 2 mg trametinib; cited from earlier work
# [11] = sapanisertib 2mg/kg daily, no lesion
# [12] = sapanisertib 2mg/kg daily, severity + minimal
# [13] = sapanisertib 2mg/kg daily, severity ++ moderate
# [14] = sapanisertib 2mg/kg daily, severity +++ severe
# [15] = sapanisertib 2mg/kg every other day, no lesion
# [16] = sapanisertib 2mg/kg every other day, severity + minimal
smiles,measurement,setting,value
Nc1ccc(-c2ccc3ncc4ccc(=O)n(-c5cccc(C(F)(F)F)c5)c4c3c2)cn1 [Torin 2],cytotoxicity / sensitivity of cells,[1],highly effective
Cn1c(=O)n(-c2ccc(C(C)(C)C#N)cc2)c2c3cc(-c4cnc5ccccc5c4)ccc3ncc21 [dactolisib],cytotoxicity,canine MM cell; canine MM cells,dose dependent cytotoxicity
CC(C)n1nc(-c2ccc3oc(N)nc3c2)c2c(N)ncnc21 [sapanisertib],tolerability,[2]; 2.0 mg/Kg alone EOD,well tolerated
same,white blood cell counts finding,[2]; sapanisertib 2.0 mg/Kg daily,lymphopenia
same,"Liver hepatocelluar vacuolation, numbers of animals",[2]; [11],2
same,"Renal tubules scattered isolated necrosis and regeneration, numbers of animals",[2]; [11],5
same,"Renal tubules zonal cortical degeneration/necrosis, numbers of animals",[2]; [11],1
same,"Spleen red and white pulp hypocellularity, numbers of animals",[2]; [11],1
same,"Liver hepatocelluar vacuolation, numbers of animals",[2]; [12],1
same,"Renal tubules zonal cortical degeneration/necrosis, numbers of animals",[2]; [12],1
same,"Spleen lymphocytolysis, numbers of animals",[2]; [12],5
same,"Spleen lymphoid and hematopoietic hyperplasia, numbers of animals",[2]; [12],2
same,"Spleen red and white pulp hypocellularity, numbers of animals",[2]; [12],2
same,"Bone marrow hypocellularity, numbers of animals",[2]; [13],3 ^†
same,"Liver hepatocelluar vacuolation, numbers of animals",[2]; [13],1
same,"Renal tubules zonal cortical degeneration/necrosis, numbers of animals",[2]; [13],3
same,"Spleen red and white pulp hypocellularity, numbers of animals",[2]; [13],2
same,"Bone marrow hypocellularity, numbers of animals",[2]; [14],2
same,"Liver hepatocelluar vacuolation, numbers of animals",[2]; [14],1
same,"Bone marrow hypocellularity, numbers of animals",[2]; [15],5
same,"Liver hepatocelluar vacuolation, numbers of animals",[2]; [15],5
same,"Renal tubules scattered isolated necrosis and regeneration, numbers of animals",[2]; [15],1
same,"Renal tubules zonal cortical degeneration/necrosis, numbers of animals",[2]; [15],5
same,"Spleen lymphocytolysis, numbers of animals",[2]; [15],2
same,"Spleen lymphoid and hematopoietic hyperplasia, numbers of animals",[2]; [15],2
same,"Spleen red and white pulp hypocellularity, numbers of animals",[2]; [15],5
same,"Renal tubules scattered isolated necrosis and regeneration, numbers of animals",[2]; [16],4
same,"Spleen lymphocytolysis, numbers of animals",[2]; [16],3
same,"Spleen lymphoid and hematopoietic hyperplasia, numbers of animals",[2]; [16],3
same,selectivity for PI3K,mTOR,> 100 fold
same,IC50,"[3]; Homo sapiens, WM2032, 72 h",0.01 to 0.1 µM
same,intrathoracic metastatic tumor burden,[4],not as effective as trametinib in abating metastasis
same,tolerability,[5],tolerated with some varying body weight fluctuation
same,tumor growth,[5],"inhibited compared to vehicle-treated controls initially, but progression became evident over time"
same,p-ERK level in tumors,[6],increased p-ERK level
same,"p-AKT, p-S6 and p-4EBP-1 levels in tumors",[6]; sapanisertib 2.0 mg/Kg oral,reduced p-AKT as well as downstream effectors p-S6 and p-4EBP-1 levels
same,tolerability,[7],not well tolerated
same,T1/2 in the presence of trametinib compared to sapanisertib alone,[8],approximately 50%
same,change in sapanisertib PK in the presence of trametinib,[8],no significant change
same,cyclin expression (western blot),[9]; canine MM cells,effective in reducing cyclin B1
same,phosphorylation of Bad,[9]; canine MM cells,inhibited phosphorylation of Bad
same,reciprocal activation of ERK1/2,[9]; some cell lines,apparent reciprocal activation of ERK1/2
same,target inhibition in vitro (western blot),[9],inhibited their respective Ras/MAPK and PI3K/Akt/mTOR signal transduction targets
CC(=O)Nc1cccc(-n2c(=O)n(C3CC3)c(=O)c3c(Nc4ccc(I)cc4F)n(C)c(=O)c(C)c32)c1 [trametinib],IC50,"canine MM cell; read-out: IC50, inhibiting canine MM cell growth in vitro",~0.01 µM
same,sensitivity of cells,"[3]; human cutaneous melanoma cells, regardless of Ras and NF1 mutation status",sensitive
same,intrathoracic metastatic tumor burden,[4],significantly less metastatic tumor burdens in the thorax compared to control vehicle-treated mice
same,tumor growth,[5],"inhibited compared to vehicle-treated controls initially, but progression became evident over time"
same,cytotoxicity / sensitivity of cells,[1],sensitive
same,AUC,[10],248 ng·h/mL
same,Cmax,[10],8.03 ng/mL
same,p-ERK level in tumors,[6],less compared to vehicle-only treated mice
same,Bcl-xl levels,[9]; canine MM cells,reduced Bcl-xl levels
same,cyclin expression (western blot),[9]; canine MM cells,reduced the expression of cyclins D1 and B1
same,target inhibition in vitro (western blot),[9],inhibited their respective Ras/MAPK and PI3K/Akt/mTOR signal transduction targets
